Activity calls are given as the source filed them.
Key:
Assay type in all cases: cell-based
[1] = biological target: Toll-like receptor 2 (Homo sapiens) (UniProt O60603); test: Agonist activity at human TLR2 expressed in HEK293 cells assessed as induction of NF-kappaB activity by secreted alkaline phosphatase reporter gene assay
How it was run: (§1)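 HEK293 reporter lines stably co-transfected with the respective human TLR and an NF-κB/AP-1-driven secreted alkaline phosphatase gene, kept in selection medium. About 10^5 cells/ml were incubated with graded concentrations of stimuli. Supernatant sAP was read spectrophotometrically at 620 nm using a chromogenic substrate in detection medium. EC50 was taken as the arithmetic mean of quadruplicate samples.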

[2] = biological target: T1, Toll-like receptor 9 (Homo sapiens) (UniProt Q9NR96); test: Agonist activity at human TLR9 expressed in HEK293 cells assessed as induction of NF-kappaB activity by secreted alkaline phosphatase reporter gene assay; how it was run: as §1
T1 sequence (whole entry): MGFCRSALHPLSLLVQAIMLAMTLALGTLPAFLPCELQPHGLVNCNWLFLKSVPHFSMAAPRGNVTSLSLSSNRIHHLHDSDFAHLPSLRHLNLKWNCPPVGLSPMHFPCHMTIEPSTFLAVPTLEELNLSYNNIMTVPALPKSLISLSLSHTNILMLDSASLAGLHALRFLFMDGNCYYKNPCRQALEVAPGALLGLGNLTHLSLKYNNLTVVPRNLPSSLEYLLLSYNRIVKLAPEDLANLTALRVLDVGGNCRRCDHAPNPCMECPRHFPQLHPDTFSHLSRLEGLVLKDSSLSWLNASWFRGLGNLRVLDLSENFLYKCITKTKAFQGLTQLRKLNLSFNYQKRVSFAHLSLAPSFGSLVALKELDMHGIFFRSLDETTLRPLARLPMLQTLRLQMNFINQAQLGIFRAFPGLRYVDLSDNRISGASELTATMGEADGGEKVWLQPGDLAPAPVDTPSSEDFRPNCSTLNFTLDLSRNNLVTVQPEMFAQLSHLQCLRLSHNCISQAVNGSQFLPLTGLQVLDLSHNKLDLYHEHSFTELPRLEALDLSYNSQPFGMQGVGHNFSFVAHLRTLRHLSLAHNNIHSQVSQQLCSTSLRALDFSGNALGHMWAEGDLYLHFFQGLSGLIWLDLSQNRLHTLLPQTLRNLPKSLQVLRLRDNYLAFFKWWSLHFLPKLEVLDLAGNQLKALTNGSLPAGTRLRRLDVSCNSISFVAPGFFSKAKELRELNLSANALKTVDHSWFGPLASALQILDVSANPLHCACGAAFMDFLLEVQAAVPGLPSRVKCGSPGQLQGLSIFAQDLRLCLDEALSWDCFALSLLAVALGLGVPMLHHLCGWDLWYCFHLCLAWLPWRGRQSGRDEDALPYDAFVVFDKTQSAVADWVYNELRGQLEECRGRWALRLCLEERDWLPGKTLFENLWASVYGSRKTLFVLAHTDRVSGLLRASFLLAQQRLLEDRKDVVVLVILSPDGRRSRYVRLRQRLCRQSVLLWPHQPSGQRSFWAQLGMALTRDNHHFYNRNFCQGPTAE

[3] = biological target: T2, Toll-like receptor 7 (Homo sapiens) (UniProt Q9NYK1); test: Agonist activity at human TLR7 expressed in HEK293 cells assessed as induction of NF-kappaB activity by secreted alkaline phosphatase reporter gene assay; how it was run: as §1
T2 sequence (whole entry): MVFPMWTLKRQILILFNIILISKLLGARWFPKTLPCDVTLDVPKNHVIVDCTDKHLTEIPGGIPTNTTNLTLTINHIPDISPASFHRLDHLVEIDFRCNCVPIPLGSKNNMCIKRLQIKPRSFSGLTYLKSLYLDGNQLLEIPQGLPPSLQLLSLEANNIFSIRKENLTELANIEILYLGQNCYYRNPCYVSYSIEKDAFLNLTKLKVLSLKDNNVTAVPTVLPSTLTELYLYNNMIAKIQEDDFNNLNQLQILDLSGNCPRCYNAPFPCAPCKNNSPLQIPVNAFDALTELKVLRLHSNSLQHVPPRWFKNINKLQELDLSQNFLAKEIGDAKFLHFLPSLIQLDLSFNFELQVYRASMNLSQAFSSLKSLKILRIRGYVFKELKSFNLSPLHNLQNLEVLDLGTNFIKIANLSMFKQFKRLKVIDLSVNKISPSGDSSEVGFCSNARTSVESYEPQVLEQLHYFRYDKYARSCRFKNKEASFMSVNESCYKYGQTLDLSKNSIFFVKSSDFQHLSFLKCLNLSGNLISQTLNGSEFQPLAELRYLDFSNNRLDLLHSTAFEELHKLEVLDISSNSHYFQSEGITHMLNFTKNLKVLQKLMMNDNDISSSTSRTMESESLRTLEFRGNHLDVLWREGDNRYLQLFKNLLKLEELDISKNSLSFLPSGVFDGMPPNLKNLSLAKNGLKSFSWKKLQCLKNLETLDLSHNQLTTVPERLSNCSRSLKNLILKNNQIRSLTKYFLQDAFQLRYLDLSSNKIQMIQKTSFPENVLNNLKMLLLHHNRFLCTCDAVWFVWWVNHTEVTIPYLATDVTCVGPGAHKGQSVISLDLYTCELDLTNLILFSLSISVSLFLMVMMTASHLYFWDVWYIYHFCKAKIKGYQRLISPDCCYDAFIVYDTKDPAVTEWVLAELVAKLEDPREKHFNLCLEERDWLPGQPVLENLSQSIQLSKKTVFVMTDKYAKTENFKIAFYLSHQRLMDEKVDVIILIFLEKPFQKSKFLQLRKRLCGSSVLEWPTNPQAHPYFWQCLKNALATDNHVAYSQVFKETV

Measured: Activity

Chain of Toll-like receptor 2 (Homo sapiens) (O60603 whole entry): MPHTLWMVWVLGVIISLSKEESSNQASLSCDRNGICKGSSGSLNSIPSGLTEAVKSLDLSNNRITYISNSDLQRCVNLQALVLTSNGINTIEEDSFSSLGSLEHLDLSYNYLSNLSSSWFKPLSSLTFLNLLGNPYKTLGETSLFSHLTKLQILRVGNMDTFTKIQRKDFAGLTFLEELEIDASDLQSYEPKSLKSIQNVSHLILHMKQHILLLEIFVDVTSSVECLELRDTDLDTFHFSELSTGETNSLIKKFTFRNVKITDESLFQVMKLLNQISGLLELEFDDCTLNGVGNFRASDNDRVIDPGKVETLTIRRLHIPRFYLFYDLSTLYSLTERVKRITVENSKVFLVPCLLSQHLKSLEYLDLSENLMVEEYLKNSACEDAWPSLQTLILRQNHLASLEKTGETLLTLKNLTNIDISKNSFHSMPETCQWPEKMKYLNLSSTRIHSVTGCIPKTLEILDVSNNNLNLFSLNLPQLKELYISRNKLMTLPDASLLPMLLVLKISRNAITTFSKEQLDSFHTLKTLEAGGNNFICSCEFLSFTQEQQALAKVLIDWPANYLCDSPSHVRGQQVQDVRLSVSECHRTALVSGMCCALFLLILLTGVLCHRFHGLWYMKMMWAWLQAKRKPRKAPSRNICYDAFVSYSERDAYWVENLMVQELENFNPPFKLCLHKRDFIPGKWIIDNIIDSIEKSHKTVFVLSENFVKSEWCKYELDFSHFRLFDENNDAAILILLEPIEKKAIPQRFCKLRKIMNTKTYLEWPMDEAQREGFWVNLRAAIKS

CCCCCn1c(N)nc2c(C)cccc21
inactive: [1] | [2] | [3]

CCCCNc1nc(N)nc(C)c1CCCCN
inactive: [1] | [2] | [3]

CCCCNc1cc(-c2ccccc2)nc(N)n1
inactive: [1] | [2] | [3]

CCCCNc1nc(N)nc(C)c1I
inactive: [1] | [2] | [3]

CCCCNc1nc(N)nc(-c2ccccc2)c1CCCCN
inactive: [1] | [2] | [3]

From ChEMBL document CHEMBL4428062, “Human Toll-like Receptor (TLR) 8-Specific Agonistic Activity in Substituted Pyrimidine-2,4-diamines” (J Med Chem, 2016)
